Changes are numbered by the printed parent chain. Like-named read-outs stand apart in the source and are kept apart here.
Columns and labels:
[1] = biological target: T1, wild-type CLC-0 (E166, C212S background) (Torpedo marmorata, UniProt P21564, C212S); format: cell-based; details: for IC50: read-out: Apparent affinity (K1/2)
T1 sequence (P21564 1-805 C212S): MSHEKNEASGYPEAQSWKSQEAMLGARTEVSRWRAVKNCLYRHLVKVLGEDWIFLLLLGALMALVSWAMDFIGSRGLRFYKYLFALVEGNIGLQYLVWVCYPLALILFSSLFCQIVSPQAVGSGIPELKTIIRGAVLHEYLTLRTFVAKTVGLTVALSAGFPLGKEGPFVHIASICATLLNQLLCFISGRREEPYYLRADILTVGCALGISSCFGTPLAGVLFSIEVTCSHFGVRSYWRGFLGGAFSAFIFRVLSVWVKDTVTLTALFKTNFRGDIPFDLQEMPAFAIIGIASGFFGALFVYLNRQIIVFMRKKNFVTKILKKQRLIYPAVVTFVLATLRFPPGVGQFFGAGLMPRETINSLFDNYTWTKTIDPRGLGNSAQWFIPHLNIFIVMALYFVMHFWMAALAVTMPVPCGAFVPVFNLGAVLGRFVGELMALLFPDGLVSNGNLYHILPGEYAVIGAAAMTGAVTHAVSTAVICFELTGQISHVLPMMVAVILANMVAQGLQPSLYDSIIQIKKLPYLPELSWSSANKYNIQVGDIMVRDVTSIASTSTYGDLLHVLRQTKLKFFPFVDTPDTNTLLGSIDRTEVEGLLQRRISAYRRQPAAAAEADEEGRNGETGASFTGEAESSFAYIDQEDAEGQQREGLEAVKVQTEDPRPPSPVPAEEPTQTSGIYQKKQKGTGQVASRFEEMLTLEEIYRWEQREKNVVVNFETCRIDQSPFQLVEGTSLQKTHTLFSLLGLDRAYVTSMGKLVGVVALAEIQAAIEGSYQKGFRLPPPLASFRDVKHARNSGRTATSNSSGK
Procedure, shortened: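 CLC-0 mutants in the C212S background were transfected into HEK293 cells with lipofectamine and recorded 1–3 d later as excised inside-out patches. Both sides held 130 mM NaCl, 5 mM MgCl2, 10 mM HEPES and 1 mM EGTA, pH 7.4. CPA was perfused continuously onto the cytoplasmic face. Steady-state current over the last 10 ms was normalized to bracketing blocker-free controls and fitted to a Langmuir function for K1/2. Values are mean ± SEM of ~4–6 patches.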

CLC-0 E166S mutant = biological target: T2, CLC-0 E166S mutant (Torpedo marmorata, UniProt P21564, C212S/E166S); format: cell-based; details: read-out: Apparent affinity (K1/2)
T2 sequence (P21564 1-805 E166S/C212S): T1 sequence (P21564 1-805 C212S) with E166S
Procedure, shortened: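 CLC-0 mutants (C212S background) were lipofectamine-transfected into HEK293 cells and recorded 1–3 d later from inside-out patches. Pipette and bath contained 130 mM NaCl, 5 MgCl2, 10 HEPES and 1 EGTA (pH 7.4). Test compound was perfused onto the cytoplasmic side. A +80 mV prepulse preceded steps to steady state. The last-10-ms current was normalized to bracketing blocker-free controls and fitted to a Langmuir function for K1/2.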

Compound | IC50 ([1]; −40 mV) [µM] | IC50 ([1]; −60 mV) [µM] | IC50 ([1]; −80 mV) [µM] | IC50 ([1]; −100 mV) [µM] | IC50 ([1]; −120 mV) [µM] | IC50 ([1]; −140 mV) [µM] | IC50 ([1]; −160 mV) [µM] | effect on fast gate Po-V curve ([1]; various concentrations, initial tail current) | IC50 (CLC-0 E166S mutant; −40 mV) [µM] | IC50 (CLC-0 E166S mutant; −60 mV) [µM] | IC50 (CLC-0 E166S mutant; −80 mV) [µM] | IC50 (CLC-0 E166S mutant; −100 mV) [µM] | IC50 (CLC-0 E166S mutant; −120 mV) [µM] | IC50 (CLC-0 E166S mutant; −140 mV) [µM] | IC50 (CLC-0 E166S mutant; −160 mV) [µM]
CCCCCCCC(=O)O [octanoate] | 2610 ± 300 | 1290 ± 130 | 670 ± 50 | 390 ± 10 | 300 ± 20 | 260 ± 30 | 190 ± 40 | shifts the fast gate Po-V curve toward more depolarized voltages | 855 ± 37 | 403 ± 22 | 198 ± 11 | 100 ± 9 | 50 ± 3 | 26 ± 3 | 16 ± 2
O=C(O)COc1ccc(Cl)cc1 [CPA, p-chlorophenoxy acetate] | 9370 ± 330 | 5220 ± 230 | 2870 ± 200 | 1960 ± 210 | 1570 ± 190 | 1170 ± 190 | 1340 ± 250 | – | 641 ± 36 | 342 ± 15 | 179 ± 7 | 104 ± 4 | 58 ± 3 | 35 ± 2 | 21 ± 1
